From ChEMBL document CHEMBL1153929, “Exploration and synthesis of curcumin analogues with improved structural stability both in vitro and in vivo as cytotoxic agents” (Bioorg Med Chem, 2009)

Key:
[1] = Hydrolytic stability assessed as compound degradation at 2 mg in sodium dihydrogen phosphate buffered 0.3% sodium carboxymethylcellulose solution at pH 7.4 after 45 hrs by HPLC; format: physicochemical; conditions: read-out: Activity
Method in brief: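 2 mg of sample was vortexed into 1 ml of 0.3% (w/v) CMCNa solution in phosphate buffer at pH 7.4 and kept in the dark at 37 °C. HPLC peak areas were recorded. Degradation = (area at 0 h − area at end time) / area at 0 h × 100%.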

[2] = system: KB (human); assay: Cytotoxicity against human KB cells after 72 hrs by MTT assay
[3] = Cytotoxicity against human LS 174T cells after 72 hrs by MTT assay; format: functional, cell-based; conditions: LS174T
Method in brief: (§1)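 Cells were plated at 5000 per well in 1640 medium with 5% heat-inactivated calf serum and penicillin/streptomycin, at 37 °C and 5% CO2. After 24 h, compounds in DMSO were added at final 100, 33.3, 11.1 and 3.7 µg/ml for 72 h. MTT (5 mg/ml in 0.9% NaCl) was then added for 3 h, the formazan dissolved in DMSO, and absorbance read at 570 nm.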

[4] = system: PC-3; assay: Cytotoxicity against human PC3 cells after 72 hrs by MTT assay; format: functional, cell-based; conditions: PC-3, 72 h; method in brief: as §1
[5] = system: HL-60 (human); assay: Cytotoxicity against human HL60 cells after 72 hrs by MTT assay; conditions: HL-60, 72 h
[6] = system: BGC-823; assay: Cytotoxicity against human BGC823 cells after 72 hrs by MTT assay; format: functional, cell-based; conditions: BGC-823, 72 h; method in brief: as §1
[7] = system: HeLa; assay: Cytotoxicity against human HeLa cells after 72 hrs by MTT assay; format: functional, cell-based; method in brief: as §1
[8] = system: CNE; assay: Cytotoxicity against human CNE cells after 72 hrs by MTT assay; format: functional, cell-based; method in brief: as §1

SMILES	degraded at 45 h [1]	IC50 [2]	IC50 [3]	IC50 [4]	IC50 [5]	IC50 [6]	IC50 [7]	IC50 [8]
O=C(/C=C/c1ccc(F)cc1)/C=C/c1ccc(F)cc1	0%	94.6 µM	98.8 µM	15.2 µM	–	–	–	–
COc1cc(/C=C/C(=O)/C=C/c2cc(OC)c(OC)c(OC)c2)cc(OC)c1OC	0%	98.7 µM	148 µM	8.8 µM	–	–	95 µM	–
COc1ccccc1/C=C/C(=O)/C=C/c1ccccc1OC	0%	< 12.6 µM	–	–	< 12.6 µM	–	161 µM	–
O=C(/C=C/c1ccccc1Cl)/C=C/c1ccccc1Cl	0%	59 µM	–	–	8.6 µM	–	–	–
Cc1ccsc1/C=C/C(=O)/C=C/c1sccc1C	0%	–	–	138 µM	–	–	–	–
O=C1/C(=C/c2ccc(OC3CCCCO3)cc2)CCC/C1=C\c1ccc(OC2CCCCO2)cc1 (centres undefined)	0%	–	3.9 µM	–	134 µM	–	–	–
Cc1ccc(/C=C2\CCC/C(=C\c3ccc(C)s3)C2=O)s1	0%	249 µM	–	77.6 µM	–	–	–	–
O=C1/C(=C/c2ccc(F)cc2)CC/C1=C\c1ccc(F)cc1	0%	–	–	–	–	–	1.2 µM	–
CN(C)c1ccc(/C=C2\CC/C(=C\c3ccc(N(C)C)cc3)C2=O)cc1	0%	–	–	–	–	–	–	–
CC(C)(C)c1ccc(/C=C2\CCC/C(=C\c3ccc(C(C)(C)C)cc3)C2=O)cc1	0%	78.9 µM	–	–	–	–	–	–
O=C(/C=C/c1ccccc1C(F)(F)F)/C=C/c1ccccc1C(F)(F)F	0%	< 3.7 µM	–	0.35 µM	< 10 µM	–	–	–
CN(C)CCCOc1ccc(/C=C2\CC/C(=C\c3ccc(OCCCN(C)C)cc3)C2=O)cc1	0%	3.3 µM	–	–	–	–	–	2.4 µM
O=C(/C=C/C=C/c1ccccc1)/C=C/C=C/c1ccccc1	0%	–	–	–	36.5 µM	–	–	–
Cn1cccc1/C=C1\CCC/C(=C\c2cccn2C)C1=O	0%	2.3 µM	–	–	–	–	–	–
O=C1/C(=C/c2ccccc2Br)CC/C1=C\c1ccccc1Br	0%	109 µM	–	24.7 µM	–	–	–	32.8 µM
O=C1/C(=C/c2ccccc2C(F)(F)F)CCC/C1=C\c1ccccc1C(F)(F)F	0%	54 µM	–	–	–	–	46.3 µM	–

SMILES	degraded at 45 h [1]	IC50 [2]	IC50 [3]	IC50 [4]	IC50 [5]	IC50 [6]	IC50 [7]	IC50 [8]
Cc1ccc(C)c(/C=C2\CCC/C(=C\c3cc(C)ccc3C)C2=O)c1	0%	35.3 µM	–	–	–	–	–	–
COc1cccc(/C=C2\CCC/C(=C\c3cccc(OC)c3OC)C2=O)c1OC	0%	179 µM	84.5 µM	–	–	55.3 µM	–	–
O=C1/C(=C/c2cccc(Br)c2)CCC/C1=C\c1cccc(Br)c1	0%	15.9 µM	11.5 µM	–	–	–	15.7 µM	–
COc1ccccc1/C=C1\CC/C(=C\c2ccccc2OC)C1=O	0%	–	–	5.3 µM	2.3 µM	–	–	–
CCOc1ccc(/C=C2\CC/C(=C\c3ccc(OCC)cc3)C2=O)cc1	0%	–	–	–	–	–	24 µM	–
O=C1/C(=C/c2ccc(F)cc2)CCC/C1=C\c1ccc(F)cc1	0%	150 µM	7.4 µM	–	58.1 µM	87.3 µM	–	77.9 µM
CCOc1ccc(/C=C2\CCC/C(=C\c3ccc(OCC)cc3)C2=O)cc1	0%	–	5.6 µM	–	85.8 µM	–	–	–
O=C1/C(=C/C=C/c2ccccc2)CCC/C1=C\C=C\c1ccccc1	0%	29.4 µM	24.3 µM	61.5 µM	–	15.6 µM	49.9 µM	–
O=C(/C=C/c1ccc(Br)o1)/C=C/c1ccc(Br)o1	0%	24.5 µM	58.8 µM	34.3 µM	–	30.9 µM	16.8 µM	–
Cn1cccc1/C=C1\CC/C(=C\c2cccn2C)C1=O	0%	–	9.2 µM	–	–	–	–	–
C=CCOc1ccc(/C=C/C(=O)/C=C/c2ccc(OCC=C)cc2)cc1	0%	–	–	–	64.6 µM	–	–	–
O=C(/C=C/c1ccc(OC2CCCCO2)cc1)/C=C/c1ccc(OC2CCCCO2)cc1 (centres undefined)	0%	–	–	43.4 µM	0.3 µM	–	–	–
O=C1/C(=C/c2ccc(Br)s2)CC/C1=C\c1ccc(Br)s1	0%	–	9 µM	–	–	–	–	–
O=C1/C(=C/C=C/c2ccccc2)CC/C1=C\C=C\c1ccccc1	0%	–	–	117 µM	–	–	–	–
Cc1ccc(C)c(/C=C/C(=O)/C=C/c2cc(C)ccc2C)c1	0%	–	103 µM	5.2 µM	–	–	6.1 µM	17.7 µM

The next lines start with results.

degraded at 45 h [1]	SMILES	IC50 [2]	IC50 [3]	IC50 [4]	IC50 [5]	IC50 [6]	IC50 [7]	IC50 [8]
0%	O=C1/C(=C/c2ccccc2C(F)(F)F)CC/C1=C\c1ccccc1C(F)(F)F	< 9.34 µM	213 µM	–	–	–	–	–
0%	O=C1/C(=C/c2ccccc2Cl)CCC/C1=C\c1ccccc1Cl	6.7 µM	4.2 µM	13.8 µM	98.3 µM	4.4 µM	–	–
0%	O=C1/C(=C/c2ccc(OC3CCCCO3)cc2)CC/C1=C\c1ccc(OC2CCCCO2)cc1 (centres undefined)	–	–	–	–	–	39.1 µM	–
0%	C=CCOc1ccc(/C=C2\CCC/C(=C\c3ccc(OCC=C)c(OC)c3)C2=O)cc1OC	102 µM	–	–	–	–	–	–
0%	COc1cccc(/C=C2\CC/C(=C\c3cccc(OC)c3OC)C2=O)c1OC	–	–	–	–	–	249 µM	–
0%	COc1cc(/C=C2\CCC/C(=C\c3ccc(O)c(OC)c3)C2=O)ccc1O [CYCLOVALONE]	< 10.1 µM	4.6 µM	–	–	–	–	17.6 µM
0%	O=C(/C=C/c1ccc2ccccc2c1)/C=C/c1ccc2ccccc2c1	–	–	–	69.2 µM	39.7 µM	–	–
0%	O=C(/C=C/c1ccc(O)cc1)/C=C/c1ccc(O)cc1	41.5 µM	–	48.9 µM	–	–	217 µM	–
0%	COc1cccc(/C=C/C(=O)/C=C/c2cccc(OC)c2OC)c1OC	24.3 µM	48 µM	–	4.5 µM	24.4 µM	–	–
0%	O=C1/C(=C/c2ccccc2Br)CCC/C1=C\c1ccccc1Br	55.3 µM	–	–	–	–	–	–
0%	O=C1/C(=C/c2ccccc2Cl)CC/C1=C\c1ccccc1Cl	96 µM	–	–	87.2 µM	–	–	–
0%	O=C1/C(=C/c2ccccc2F)CCC/C1=C\c1ccccc1F	74.1 µM	–	45.8 µM	–	–	15.5 µM	130 µM
0%	O=C1/C(=C/c2cccs2)CCC/C1=C\c1cccs1 [TENYLIDONE]	86 µM	–	–	–	–	–	–
0%	O=C1/C(=C/c2ccc(Br)o2)CCC/C1=C\c1ccc(Br)o1	–	–	21.8 µM	65.8 µM	–	–	–
0%	O=C1/C(=C/c2ccc3c(c2)OCO3)CC/C1=C\c1ccc2c(c1)OCO2	–	–	–	225 µM	–	–	–
0%	C=CCOc1ccc(/C=C2\CCC/C(=C\c3ccc(OCC=C)cc3)C2=O)cc1	85.3 µM	–	–	–	–	–	–
0%	C=CCOc1cc(/C=C2\CC/C(=C\c3ccc(OC)c(OCC=C)c3)C2=O)ccc1OC	–	–	–	–	32.6 µM	–	–
0%	CC(C)(C)c1ccc(/C=C/C(=O)/C=C/c2ccc(C(C)(C)C)cc2)cc1	–	–	12 µM	–	–	21.8 µM	89.8 µM
0%	O=C(/C=C/c1cccs1)/C=C/c1cccs1	123 µM	79.5 µM	10.3 µM	–	–	6.2 µM	154 µM
0%	COc1cc(/C=C2\CC/C(=C\c3cc(OC)c(OC)c(OC)c3)C2=O)cc(OC)c1OC	–	–	–	–	–	–	–
0%	COc1cc(/C=C2\CCC/C(=C\c3cc(OC)c(OC)c(OC)c3)C2=O)cc(OC)c1OC	117 µM	–	22.7 µM	29.3 µM	–	27.5 µM	–
0%	O=C1/C(=C/c2ccc3ccccc3c2)CC/C1=C\c1ccc2ccccc2c1	–	–	–	–	38.1 µM	–	–
